As usually defined, the inhibition is the share of the control response that was lost under treatment.

SMILES strings stand for the structures. Activity calls are given as the source filed them. The rule behind the calls is not given here.

Assay [1] in a line: Inhibition of recombinant human N-terminal His6-tagged PKBbeta S474D mutant (120 to 481 residues) expressed in baculovirus infected Sf21 cells assessed as remaining activity at 10 uM using crosstide peptide as substrate incubated for 30 mins in presence of [gamma-33P]ATP by filter binding method relative to control. The note with it: condition cancer, 0.5 h. The gist of the method:
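Assays ran 30 min at 21 °C, robotically and in the linear range. Remaining activity is given relative to incubations lacking compound, as the average of triplicate determinations ± S.D.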

The target of assay [2] is Dual specificity tyrosine-phosphorylation-regulated kinase 3 (Homo sapiens) (UniProt O43781). The experiment in a line: Inhibition of recombinant human N-terminal GST-tagged DYRK3 (1 to 588 residues) expressed in Escherichia coli assessed as remaining activity at 1 uM using KKISGRLSPIMTEQ as substrate incubated for 30 mins in presence of [gamma-33P]ATP by filter binding method relative to control. In outline:
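Radiometric kinase panel run robotically at 21 °C for 30 min, linear in time and enzyme. […] Activity expressed as percentage of control without inhibitor; triplicate determinations.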

For assay [3], the target named is MAP kinase-interacting serine/threonine-protein kinase 1 (Homo sapiens) (UniProt Q9BUB5). The experiment in a line: Inhibition of recombinant human N-terminal GST-tagged C-terminal His6-tagged MNK1 (2 to 424 residues) expressed in Escherichia coli assessed as remaining activity at 1 uM using eIF4E as substrate incubated for 30 mins in presence of [gamma-33P]ATP by filter binding method relative to control.
MAP kinase-interacting serine/threonine-protein kinase 1 (Homo sapiens), sequence (Q9BUB5 whole entry, looked up, the tested form may be a part): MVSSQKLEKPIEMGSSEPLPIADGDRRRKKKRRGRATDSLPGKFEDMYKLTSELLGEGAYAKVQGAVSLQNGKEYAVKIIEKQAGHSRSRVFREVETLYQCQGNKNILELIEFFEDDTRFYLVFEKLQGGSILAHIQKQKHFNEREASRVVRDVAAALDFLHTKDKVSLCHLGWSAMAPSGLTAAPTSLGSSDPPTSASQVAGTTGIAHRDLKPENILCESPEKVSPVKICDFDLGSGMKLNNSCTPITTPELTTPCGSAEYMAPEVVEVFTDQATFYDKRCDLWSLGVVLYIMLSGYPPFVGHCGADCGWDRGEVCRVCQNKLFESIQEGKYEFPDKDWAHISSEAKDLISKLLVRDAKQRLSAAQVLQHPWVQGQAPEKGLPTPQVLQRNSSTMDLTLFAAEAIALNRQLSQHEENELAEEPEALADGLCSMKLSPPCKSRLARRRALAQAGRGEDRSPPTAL

Assay [4] has as its target Serine/threonine-protein kinase pim-2 (Homo sapiens) (UniProt Q9P1W9). The experiment in a line: Inhibition of recombinant human N-terminal GST-tagged PIM2 (2 to 334 residues) expressed in Escherichia coli assessed as remaining activity at 1 uM using RSRHSSYPAGT as substrate incubated for 30 mins in presence of [gamma-33P]ATP by filter binding method relative to control. The gist of the method:
(§1)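 Radiometric kinase panel run robotically at room temperature (21 °C) for 30 min, linear in time and enzyme. […] Activity is expressed as percent of control without compound, from triplicate determinations ± S.D.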

The target of assay [5] is Serine/threonine-protein kinase 26 (Homo sapiens) (UniProt Q9P289). The experiment in a line: Inhibition of recombinant human N-terminal His6-tagged MST4 (1 to 416 residues) expressed in baculovirus infected Sf21 cells assessed as remaining activity at 10 uM using MBP as substrate incubated for 30 mins in presence of [gamma-33P]ATP by filter binding method relative to control.
Serine/threonine-protein kinase 26 (Homo sapiens), sequence (Q9P289 2-416 limits assumed): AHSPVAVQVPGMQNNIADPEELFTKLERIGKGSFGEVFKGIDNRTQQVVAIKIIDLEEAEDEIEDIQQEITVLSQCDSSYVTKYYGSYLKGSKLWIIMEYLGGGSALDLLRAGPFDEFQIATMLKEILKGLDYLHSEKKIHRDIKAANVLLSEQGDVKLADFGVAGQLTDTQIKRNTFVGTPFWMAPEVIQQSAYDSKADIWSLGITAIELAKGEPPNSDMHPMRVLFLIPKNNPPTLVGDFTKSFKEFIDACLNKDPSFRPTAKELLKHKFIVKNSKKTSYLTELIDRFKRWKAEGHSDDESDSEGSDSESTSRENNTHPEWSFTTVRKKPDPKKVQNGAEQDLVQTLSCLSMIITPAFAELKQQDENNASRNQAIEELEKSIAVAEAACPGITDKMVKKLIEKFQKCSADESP

Assay [6] deals with Mitogen-activated protein kinase 11 (Homo sapiens) (UniProt Q15759). The experiment in a line: Inhibition of recombinant human N-terminal GST-tagged P38beta (1 to 364 residues) expressed in Escherichia coli assessed as remaining activity at 10 uM using MBP as substrate incubated for 30 mins in presence of [gamma-33P]ATP by filter binding method relative to control. The gist of the method:
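Panel assays were run for 30 min at 21 °C, within the linear range for time and enzyme. […] Results are percent activity remaining relative to compound-free control, averaged from triplicate ± S.D.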

Assay [7] concerns the target Serine/threonine-protein kinase PAK 4 (Homo sapiens) (UniProt O96013). The experiment in a line: Inhibition of recombinant human N-terminal GST-tagged PAK4 (2 to 519 residues) expressed in Escherichia coli assessed as remaining activity at 10 uM using RRRLSFAEPG as substrate incubated for 30 mins in presence of [gamma-33P]ATP by filter binding method relative to control. The gist of the method:
as §1

The target of assay [8] is Serine/threonine-protein kinase pim-3 (Homo sapiens) (UniProt Q86V86). The experiment in a line: Inhibition of recombinant human N-terminal His6-tagged PIM3 (2 to 326 residues) expressed in baculovirus infected Sf21 cells assessed as remaining activity at 10 uM using RSRHSSYPAGT as substrate incubated for 30 mins in presence of [gamma-33P]ATP by filter binding method relative to control.

Assay [9] concerns the target Serine/threonine-protein kinase N2 (Homo sapiens) (UniProt Q16513). The experiment in a line: Inhibition of recombinant N-terminal His6/FLAG-tagged human PRK2 (501 to 984 residues) expressed in baculovirus infected Sf21 cells assessed as remaining activity at 10 uM using S6 peptide as substrate incubated for 30 mins in presence of [gamma-33P]ATP by filter binding method relative to control. In outline:
(§2)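 Kinase panel run robotically at 21 °C for 30 min, linear in time and enzyme. […] Compound tested at 1 or 10 µM. Activity given as percentage of incubations without compound, mean of triplicates ± S.D.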

For assay [10], the target named is Dual specificity mitogen-activated protein kinase kinase 1 (Homo sapiens) (UniProt Q02750). The experiment in a line: Inhibition of recombinant human MKK1 (2 to 393 residues) expressed in Escherichia coli at 10 uM using MBP as substrate incubated for 30 mins in presence of [gamma-33P]ATP by filter binding method relative to control. The gist of the method: as §2
Dual specificity mitogen-activated protein kinase kinase 1 (Homo sapiens), sequence (Q02750 whole entry, the tested form may be a part): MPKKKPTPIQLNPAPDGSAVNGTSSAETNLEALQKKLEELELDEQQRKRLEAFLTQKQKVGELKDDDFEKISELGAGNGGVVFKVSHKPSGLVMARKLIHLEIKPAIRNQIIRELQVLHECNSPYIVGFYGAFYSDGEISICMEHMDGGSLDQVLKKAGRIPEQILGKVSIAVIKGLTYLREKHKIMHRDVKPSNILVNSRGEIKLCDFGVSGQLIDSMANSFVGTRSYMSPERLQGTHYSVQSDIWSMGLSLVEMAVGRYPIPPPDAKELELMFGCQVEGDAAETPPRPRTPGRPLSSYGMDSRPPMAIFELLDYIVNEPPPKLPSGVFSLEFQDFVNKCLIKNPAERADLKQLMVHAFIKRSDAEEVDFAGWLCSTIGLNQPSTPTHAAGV

The target of assay [11] is Sphingosine kinase 1 (Homo sapiens) (UniProt Q9NYA1). The experiment in a line: Inhibition of SPHK1 (unknown origin) assessed as remaining activity at 1 uM using sphingosine as substrate incubated for 30 mins in presence of ATP relative to control. The gist of the method:
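SPHK1 assayed with 10 μM sphingosine, 10 μM ATP in 50 mM Tris/HCl pH 7.5, 150 mM NaCl, 5 mM MgCl2, 1 mM EGTA, 1 mM DTT, 30 min at room temperature. ATP remaining read by Kinase-Glo Plus luminescence after 10 min. Activity as % of control, triplicate.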

A further assay deals with HEK293. The experiment in a line: Inhibition of PI3K in IGF1-stimulated HEK293 cells assessed as reduction in IGF1-stimulated PtdIns(3,4,5)P3 production at 1 uM pre incubated for 30 mins followed by IGF1-stimulation for 10 mins. Format: cell-based. The settings on record: Homo sapiens.
The target in assay [12] is T1, Mitogen-activated protein kinase; ERK1/ERK2 (Homo sapiens) (UniProt P27361+P28482). The experiment in a line: Inhibition of ERK1/2 in serum starved/PMA-stimulated HEK293 cells assessed as reduction in RSK phosphorylation at S227 residues at 1 uM incubated for 30 mins by immunoblot analysis. Type of assay: cell-based. (In general: A western blot detects proteins with antibodies after separation by electrophoresis.)
T1 sequence (P27361 whole entry, looked up): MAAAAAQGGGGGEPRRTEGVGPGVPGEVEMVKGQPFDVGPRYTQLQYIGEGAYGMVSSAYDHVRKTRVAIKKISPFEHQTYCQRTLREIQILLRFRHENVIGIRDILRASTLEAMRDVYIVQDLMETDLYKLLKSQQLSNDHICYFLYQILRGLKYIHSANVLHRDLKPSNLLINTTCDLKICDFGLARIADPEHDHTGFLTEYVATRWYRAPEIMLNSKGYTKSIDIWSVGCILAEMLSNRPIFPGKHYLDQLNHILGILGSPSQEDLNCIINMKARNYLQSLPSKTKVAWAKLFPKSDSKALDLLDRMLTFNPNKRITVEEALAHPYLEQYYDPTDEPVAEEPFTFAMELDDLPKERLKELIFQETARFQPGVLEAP
T1 sequence (P28482 whole entry, looked up): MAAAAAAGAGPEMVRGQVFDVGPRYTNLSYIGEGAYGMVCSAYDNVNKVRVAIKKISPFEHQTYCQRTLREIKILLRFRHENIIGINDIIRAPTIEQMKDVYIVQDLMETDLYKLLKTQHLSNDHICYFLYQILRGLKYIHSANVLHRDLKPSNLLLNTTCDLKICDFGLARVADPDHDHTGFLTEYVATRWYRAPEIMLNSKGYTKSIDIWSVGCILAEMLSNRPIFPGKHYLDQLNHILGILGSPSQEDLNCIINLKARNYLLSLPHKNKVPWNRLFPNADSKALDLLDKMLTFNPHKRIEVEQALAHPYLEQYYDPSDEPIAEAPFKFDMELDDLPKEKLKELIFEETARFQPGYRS

For assay [13], the target named is T1, Mitogen-activated protein kinase; ERK1/ERK2 (Homo sapiens). The experiment in a line: Inhibition of ERK1/2 in serum starved/PMA-stimulated HEK293 cells assessed as reduction in RSK phosphorylation at S380 residues at 1 uM incubated for 30 mins by immunoblot analysis. Format: cell-based.
In assay [14] the target is T2, mTORC1 (Homo sapiens) (UniProt P42345+Q8N122+Q9BVC4). The note with it: HEK293, dose 30-1000 nM, time 30.0 min.
For assay [15], the target named is T2, mTORC1 (Homo sapiens). The settings on record: HEK293, dose 100-300 nM, time 30.0 min.
The target of the next assay is mTORC2 (Homo sapiens) (UniProt P42345+Q6R327+Q9BVC4+Q9BPZ7). The note with it: HEK293, dose 30-1000 nM, time 30.0 min.
In assay [16] the target is Serine/threonine-protein kinase D1 (Homo sapiens) (UniProt Q15139). The experiment in a line: Inhibition of recombinant human N-terminal His6-tagged PKD1 (2 to 912 residues) expressed in baculovirus infected Sf21 cells assessed as remaining activity at 10 uM using KKLNRTLSVA as substrate incubated for 30 mins in presence of [gamma-33P]ATP by filter binding method relative to control.

Serine/threonine-protein kinase N2 (Homo sapiens), sequence (Q16513 whole entry, looked up, the tested form may be a part): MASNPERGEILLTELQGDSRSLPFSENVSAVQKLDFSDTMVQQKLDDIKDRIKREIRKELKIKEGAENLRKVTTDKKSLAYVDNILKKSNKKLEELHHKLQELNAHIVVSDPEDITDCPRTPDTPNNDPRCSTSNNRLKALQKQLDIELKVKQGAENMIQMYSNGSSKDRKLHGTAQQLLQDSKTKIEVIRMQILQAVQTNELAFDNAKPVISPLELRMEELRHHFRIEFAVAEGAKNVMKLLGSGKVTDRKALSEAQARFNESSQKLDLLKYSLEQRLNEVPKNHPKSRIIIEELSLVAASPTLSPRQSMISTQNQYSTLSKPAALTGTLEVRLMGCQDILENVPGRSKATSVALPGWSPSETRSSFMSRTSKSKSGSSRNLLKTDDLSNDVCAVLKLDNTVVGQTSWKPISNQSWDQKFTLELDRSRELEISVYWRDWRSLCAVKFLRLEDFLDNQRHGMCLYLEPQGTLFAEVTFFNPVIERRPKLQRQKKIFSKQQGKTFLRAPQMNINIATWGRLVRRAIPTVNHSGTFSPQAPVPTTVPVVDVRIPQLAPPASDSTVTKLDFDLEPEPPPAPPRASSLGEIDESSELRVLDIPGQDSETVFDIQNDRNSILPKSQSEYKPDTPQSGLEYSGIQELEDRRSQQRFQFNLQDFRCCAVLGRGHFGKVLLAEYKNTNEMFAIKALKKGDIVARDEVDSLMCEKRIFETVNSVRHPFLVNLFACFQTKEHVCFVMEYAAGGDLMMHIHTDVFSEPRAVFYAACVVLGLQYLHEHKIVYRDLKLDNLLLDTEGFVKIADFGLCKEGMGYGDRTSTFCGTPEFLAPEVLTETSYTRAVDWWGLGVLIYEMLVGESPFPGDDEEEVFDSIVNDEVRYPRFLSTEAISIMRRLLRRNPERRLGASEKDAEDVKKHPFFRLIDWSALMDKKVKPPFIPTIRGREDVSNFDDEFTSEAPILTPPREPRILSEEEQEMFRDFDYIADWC
Sphingosine kinase 1 (Homo sapiens), sequence (Q9NYA1 whole entry): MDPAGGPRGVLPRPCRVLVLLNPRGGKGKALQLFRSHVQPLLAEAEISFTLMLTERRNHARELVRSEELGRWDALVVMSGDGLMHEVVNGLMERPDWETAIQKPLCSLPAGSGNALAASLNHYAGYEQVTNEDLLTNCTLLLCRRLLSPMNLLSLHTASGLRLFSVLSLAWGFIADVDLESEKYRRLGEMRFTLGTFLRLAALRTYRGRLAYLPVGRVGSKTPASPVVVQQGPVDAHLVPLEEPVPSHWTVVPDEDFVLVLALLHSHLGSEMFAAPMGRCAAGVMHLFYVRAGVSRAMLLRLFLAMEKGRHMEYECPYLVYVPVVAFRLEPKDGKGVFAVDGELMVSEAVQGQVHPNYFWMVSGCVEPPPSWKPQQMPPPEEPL
Dual specificity tyrosine-phosphorylation-regulated kinase 3 (Homo sapiens), sequence (O43781 whole entry, the tested form may be a part): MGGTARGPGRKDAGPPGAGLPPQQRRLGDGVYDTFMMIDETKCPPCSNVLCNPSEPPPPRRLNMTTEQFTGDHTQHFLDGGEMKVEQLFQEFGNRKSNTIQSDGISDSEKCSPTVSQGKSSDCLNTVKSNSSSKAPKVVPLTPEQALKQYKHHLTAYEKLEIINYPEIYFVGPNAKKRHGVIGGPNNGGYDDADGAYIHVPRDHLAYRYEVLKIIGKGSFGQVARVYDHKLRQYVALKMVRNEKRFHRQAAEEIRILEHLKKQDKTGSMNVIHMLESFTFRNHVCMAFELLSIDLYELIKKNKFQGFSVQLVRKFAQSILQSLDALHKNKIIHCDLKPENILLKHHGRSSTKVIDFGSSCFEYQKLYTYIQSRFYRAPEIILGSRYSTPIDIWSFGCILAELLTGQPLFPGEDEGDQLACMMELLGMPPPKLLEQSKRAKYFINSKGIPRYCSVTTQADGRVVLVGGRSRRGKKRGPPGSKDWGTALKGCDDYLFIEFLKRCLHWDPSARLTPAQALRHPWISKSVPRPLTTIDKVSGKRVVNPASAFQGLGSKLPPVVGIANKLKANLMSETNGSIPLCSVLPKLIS
Serine/threonine-protein kinase pim-2 (Homo sapiens), sequence (Q9P1W9 whole entry, looked up, the tested form may be a part): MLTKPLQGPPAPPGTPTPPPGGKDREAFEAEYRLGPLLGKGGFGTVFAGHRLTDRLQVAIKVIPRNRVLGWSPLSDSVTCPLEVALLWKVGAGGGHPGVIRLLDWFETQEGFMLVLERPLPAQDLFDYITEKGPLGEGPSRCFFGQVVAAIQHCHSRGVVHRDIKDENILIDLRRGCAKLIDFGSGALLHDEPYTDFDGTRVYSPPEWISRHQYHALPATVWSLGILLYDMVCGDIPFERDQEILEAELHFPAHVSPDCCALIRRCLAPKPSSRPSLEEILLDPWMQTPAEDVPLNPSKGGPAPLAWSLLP
Mitogen-activated protein kinase 11 (Homo sapiens), sequence (Q15759 whole entry, the tested form may be a part): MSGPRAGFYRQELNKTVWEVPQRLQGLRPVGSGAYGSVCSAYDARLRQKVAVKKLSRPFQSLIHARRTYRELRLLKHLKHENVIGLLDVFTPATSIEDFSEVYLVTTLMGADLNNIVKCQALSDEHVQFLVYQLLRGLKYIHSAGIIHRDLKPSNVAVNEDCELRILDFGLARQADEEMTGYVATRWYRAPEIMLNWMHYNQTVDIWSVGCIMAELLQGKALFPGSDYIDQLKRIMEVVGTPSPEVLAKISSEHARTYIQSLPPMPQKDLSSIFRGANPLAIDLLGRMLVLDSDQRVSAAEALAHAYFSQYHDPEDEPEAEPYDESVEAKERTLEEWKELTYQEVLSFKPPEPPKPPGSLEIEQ

`COc1ccc(-c2ccc3c(N4CCOCC4)nc(N4C[C@@H](C)O[C@@H](C)C4)nc3n2)cc1CO` [Ku-0063794]: the Activity in assay [1] worked out at 107%; in assay [2] it was 88%; in assay [3] it was 111%; in [4] it was 86%; in [5] it was 86%; in assay [6] it was 83%. Further, the Activity in [7] is 75%; in assay [8], 75%; in assay [9] it was 105%; in [11], 108%; in assay [16], 101%. Besides, the inhibition is 55% in assay [10], “Dose-Dependent Effect” on mTORC1 (Homo sapiens) [14], 100% against mTORC1 (Homo sapiens) [15] and “Dose-Dependent Effect” on mTORC2 (Homo sapiens). For the same compound, the inhibition result (in the assay on HEK293; in [12]; in [13]) was “inactive” in each case.

The values above are taken from ChEMBL document CHEMBL5678799 (Biochem J, 2009).
